Results on 1 substance are retold here after article PMC10785272 (ACS Omega, 2023).

For data set [1], the system named is A549 cell-bearing mice. Kind of data set: In vivo biodistribution. Also noted: species or system mouse. The conditions noted are these: 4 mg of Pt/kg tail vein; for ratio of platinum concentration tumor/blood / ratio of platinum concentration tumor/bone / ratio of platinum concentration tumor/kidney / ratio of platinum concentration tumor/liver / ratio of platinum concentration tumor/muscle: A549 cell-bearing mice; for platinum accumulation in tumors: ICP-MS, mean ± SD (n = 4). A digest of the protocol:
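Male BALB/c nu/nu mice (5 weeks old, quarantined 1 week) received 1 × 10^7 A549 cells s.c. into the right shoulder. At 50 mm3 tumour volume, mice got 4 mg Pt/kg by tail vein in freshly prepared saline (n = 4/group). At 24 and 48 h, Pt in tumour, muscle, bone, blood, liver and kidney was measured by ICP-MS after acid digestion. Values are ng Pt/g tissue and tumour/organ concentration ratios.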

Data set [2] is described as follows: In vitro stability of FGC-Pt in mouse plasma. The conditions noted are these: 37 °C. It counts as in vitro ADME. In outline: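 Test compound (2.4 mg) was mixed with purchased mouse plasma (160 µL) and held at 37 °C for 0, 2, 4 and 6 h. Each mixture was diluted with saline, filtered and analysed by HPLC on a Sugar-D column with a water/methanol linear gradient at 0.5 mL/min, with UV detection at 220 nm. Results are mean ± SD, n = 3.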

For the next data set, the system named is HeLa cells. In words: In vitro cytotoxicity MTS assay with HeLa cells. It counts as cell-based, human. Conditions: HeLa cell line, 48 h incubation, mean ± SD (n = 3). A digest of the protocol: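 HeLa cells were grown in EMEM with 10% FBS, nonessential amino acids and sodium pyruvate at 37 °C in 5% CO2. They were seeded at 40000 cells/well and left 24 h, then exposed 48 h to freshly prepared medium holding test compound over 0–100 or 0–1000 µM. MTS was added for 3 h and absorbance read at 490 nm. IC50 was obtained by curve fitting; runs were in triplicate.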
A general note: Tetrazolium dyes change colour on reduction, which living cells bring about.

In data set [3] the test system is A549 cell-bearing mice. In words: In vivo assessment of antitumor effect and toxicity in A549 cell-bearing mice. Also noted: species or system mouse. Conditions: 2.7 mg of Pt/kg i.v. on days 1, 8, 15, 22; n = 6.

Take “cis-Dichloro [(2-Fluoro-α-D-glucopylanosidyl)propane-1,3-diamine] Platinum [FGC-Pt]”: in the data set on A549 cell-bearing mice [1] (24 h post-injection), the “ratio of platinum concentration tumor/blood” value is on record as 11.07, the “ratio of platinum concentration tumor/bone” value was 2.93, the “ratio of platinum concentration tumor/kidney” value is reported as 0.29 and the “ratio of platinum concentration tumor/liver” value is 0.50. Besides, in the data set on A549 cell-bearing mice [1] (24 h post-injection), the “ratio of platinum concentration tumor/muscle” value is given as 3.64 and the “platinum accumulation in tumors” value came out at 1058 ± 220 Pt ng/g tissue. In the data set on A549 cell-bearing mice [1] (48 h post-injection), the “ratio of platinum concentration tumor/blood” value turned out to be 14.37, the “ratio of platinum concentration tumor/bone” value was found to be 3.03, the “ratio of platinum concentration tumor/kidney” value is listed as 0.42 and the “ratio of platinum concentration tumor/liver” value was 0.59. In the data set on A549 cell-bearing mice [1] (48 h post-injection), the “ratio of platinum concentration tumor/muscle” value is 4.09 and the “platinum accumulation in tumors” value is listed as 1055 ± 278 Pt ng/g tissue. Besides, the “half-life in mouse plasma” value in data set [2] was “approximately 2 h”. 447 ± 99 µM corresponded to half-maximal inhibition in the data set with HeLa cells (IC50). Also, the “toxic side effects (body weight, loss of appetite, injection site)” value in the data set with A549 cell-bearing mice [3] is “reduces toxicity compared to that of cisplatin”.
